pIC50: −log10 of the molar value. Activity calls are given as the source filed them. The rule behind the calls is not given here.
What was measured:
[1] = test system: Jurkat; assay: Cell cycle arrest in human Jurkat cells assessed as decrease in accumulation of cells at G1 phase after 24 hrs by propidium iodide staining based flow cytometric analysis; type: functional
How it was run: (§1)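 HeLa or Jurkat cells (5 × 10⁵, exponential growth) treated 24 h with 31–500 nM compound. Cells fixed in ice-cold 70% ethanol, treated with lysis buffer containing RNase A and 0.1% Triton X-100, then stained with propidium iodide. DNA content measured by flow cytometry to give phase distribution. Mean ± SEM of three independent experiments.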

[2] = test system: HeLa; assay: Induction of apoptosis in human HeLa cells at 500 nM after 24 to 48 hrs by Annexin V-FITC/propidium iodide staining based biparametric cytofluorimetric analysis; type: functional, cell-based
How it was run: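 HeLa cells treated at 250 or 500 nM for 24 or 48 h, then labelled with annexin-V-FITC (phosphatidylserine) plus propidium iodide. Red and green fluorescence measured by biparametric flow cytometry. Mean ± SEM of three independent experiments.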

[3] = Growth inhibition of human resting PBL after 72 hrs by MTT assay; type: cell-based; conditions: resting peripheral blood lymphocytes (PBL)
[4] = test system: HT-29; assay: Ratio of CA-4 IC50 to compound IC50 for human HT-29 cells after 72 hrs by MTT assay; type: functional
[5] = test system: HeLa; assay: Antiproliferative activity against human HeLa cells after 72 hrs by MTT assay; type: functional, cell-based
[6] = test system: A549; assay: Antiproliferative activity against human A549 cells after 72 hrs by MTT assay; type: functional, cell-based; conditions: A549, 72 h
[7] = test system: HeLa; assay: Cell cycle arrest in human HeLa cells assessed as accumulation of cells at G2/M phase after 24 hrs by propidium iodide staining based flow cytometric analysis; type: functional; how it was run: as §1
[8] = Antiproliferative activity against human vinblastine-resistant CEM/VBL100 cells overexpressing P-glycoprotein after 72 hrs by MTT assay; type: functional, cell-based; conditions: CEM/VBL100, 72 h
[9] = test system: CCRF-CEM; assay: Antiproliferative activity against human CEM cells after 72 hrs by MTT assay; type: functional, cell-based
[10] = test system: HeLa; assay: Induction of apoptosis in human HeLa cells assessed as disappearance of uncleaved caspase-2 protein at 250 to 500 nM after 24 to 48 hrs by Western blot analysis; type: functional, cell-based
How it was run: (§2)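 HeLa cells treated for 24 or 48 h, washed twice with ice-cold PBS and lysed on ice 30 min; lysates spun at 15000 ×g, 4 °C. Protein (20 μg) resolved by SDS–PAGE on 7.5–15% gels and blotted to PVDF. Specific primary antibodies for 2 h at room temperature, then peroxidase secondary for 60 min, ECL detection. Membranes stripped and reprobed for β-actin as loading control.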

[11] = test system: HeLa; assay: Downregulation of Mcl-1 expression in human HeLa cells at 250 to 500 nM after 24 hrs by Western blot analysis; type: functional, cell-based; how it was run: as §2
[12] = test system: HeLa; assay: Downregulation of Bcl-2 expression in human HeLa cells at 250 to 500 nM after 24 to 48 hrs by Western blot analysis; type: functional, cell-based; how it was run: as §2
[13] = test system: HL-60; assay: Antiproliferative activity against human HL60 cells after 72 hrs by MTT assay; type: functional, cell-based; conditions: HL-60, 72 h
[14] = test system: A549; assay: Ratio of CA-4 IC50 to compound IC50 for human A549 cells after 72 hrs by MTT assay; type: functional
[15] = test system: MCF7; assay: Antiproliferative activity against human MCF7 cells after 72 hrs by MTT assay; type: functional, cell-based; conditions: MCF7, 72 h
[16] = test system: HeLa; assay: Effect on Bax expression in human HeLa cells at 250 to 500 nM after 24 to 48 hrs by Western blot analysis; type: functional, cell-based; how it was run: as §2
[17] = test system: CCRF-CEM; assay: Resistance ratio of IC50 for human vinblastine-resistant CEM/VBL100 cells overexpressing P-glycoprotein to IC50 for human CEM cells; type: functional
[18] = test system: HeLa; assay: Induction of apoptosis in human HeLa cells assessed as ROS production; type: functional, cell-based
[19] = test system: HeLa; assay: Induction of apoptosis in human HeLa cells assessed as caspase-3 activation at 250 to 500 nM after 24 to 48 hrs by Western blot analysis; type: functional, cell-based; how it was run: as §2

In the case of `CCOc1ccc(-c2sc(NC)nc2-c2cc(OC)c(OC)c(OC)c2)cc1`, the Activity [1] was “Dose-dependent effect”, the Activity [2] was “Active” and the GI50 at 72 h [3] was 0.443 µM. The “Ratio IC50” value [4] was 1000, the pIC50 [5] was 7.88 and the pIC50 [6] was 7.41. For the same compound, the Activity [7] was “Dose-dependent effect”, the pIC50 [8] was 8.92 and the pIC50 [9] was 9.10. The Activity [10] was “Active”, the Activity [11] was “Active” and the Activity [12] was “Active”. For the same compound, the pIC50 [13] was 8.74, the “Ratio IC50” value [14] was 5 and the pIC50 [15] was 7.61. The Activity [16] was “inactive”, the “Ratio IC50” value [17] was 2.9 and the Activity [18] was “Active”. The Activity [19] was “Active”.

Reference: ChEMBL document CHEMBL2202972, “Synthesis and biological evaluation of 2-substituted-4-(3',4',5'-trimethoxyphenyl)-5-aryl thiazoles as anticancer agents” (Bioorg Med Chem, 2012)
